According to ChEMBL document CHEMBL3621108, “Discovery, Development, and SAR of Aminothiazoles as LIMK Inhibitors with Cellular Anti-Invasive Properties” (J Med Chem, 2015):

Columns and labels:
LIM domain kinase 1 [1] = biological target: T1, LIM domain kinase 1 (Homo sapiens, UniProt P53667); assay: Inhibition of recombinant N-terminal 6His-tagged LIMK1 (unknown origin) expressed in Sf21 cells by HTRF assay using cofilin as a substrate
Target sequence in this assay (P53667 whole entry, the tested form may be a part): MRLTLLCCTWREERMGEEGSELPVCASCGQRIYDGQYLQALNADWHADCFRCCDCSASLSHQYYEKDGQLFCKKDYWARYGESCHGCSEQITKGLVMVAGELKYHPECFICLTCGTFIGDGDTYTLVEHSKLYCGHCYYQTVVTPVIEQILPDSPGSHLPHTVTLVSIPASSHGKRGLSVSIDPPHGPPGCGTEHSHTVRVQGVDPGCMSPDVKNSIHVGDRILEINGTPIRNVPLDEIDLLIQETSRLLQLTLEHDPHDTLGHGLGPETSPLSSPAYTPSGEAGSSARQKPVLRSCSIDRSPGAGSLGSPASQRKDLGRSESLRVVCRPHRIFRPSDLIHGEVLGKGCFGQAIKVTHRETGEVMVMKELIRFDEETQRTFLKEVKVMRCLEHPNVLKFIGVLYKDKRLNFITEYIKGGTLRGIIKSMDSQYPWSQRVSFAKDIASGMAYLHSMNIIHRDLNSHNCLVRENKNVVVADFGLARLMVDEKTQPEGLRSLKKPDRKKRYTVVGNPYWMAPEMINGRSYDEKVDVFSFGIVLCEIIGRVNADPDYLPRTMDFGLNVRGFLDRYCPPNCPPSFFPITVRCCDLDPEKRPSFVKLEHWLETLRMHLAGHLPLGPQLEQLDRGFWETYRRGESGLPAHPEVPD

LIM domain kinase 1 [2] = biological target: T1, LIM domain kinase 1; assay: Inhibition of LIMK1 in human ZR75-1 cells assessed as inhibition of cofilin phosphorylation after 5 hrs; assay type: cell-based, ZR-75-1
In short: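 p-Cofilin biomarker assay in ZR-75-1 cells, imaged and quantified on a Cellomics array scan instrument.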
Target sequence in this assay (P53667 whole entry, the tested form may be a part): as above

LIM domain kinase 2 [3] = biological target: T2, LIM domain kinase 2 (Homo sapiens, UniProt P53671); assay: Inhibition of human N-terminal GST-tagged LIMK2
In short: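 LIMK2 activity measured in a lanthabind-format assay.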
Target sequence in this assay (P53671 whole entry, the tested form may be a part): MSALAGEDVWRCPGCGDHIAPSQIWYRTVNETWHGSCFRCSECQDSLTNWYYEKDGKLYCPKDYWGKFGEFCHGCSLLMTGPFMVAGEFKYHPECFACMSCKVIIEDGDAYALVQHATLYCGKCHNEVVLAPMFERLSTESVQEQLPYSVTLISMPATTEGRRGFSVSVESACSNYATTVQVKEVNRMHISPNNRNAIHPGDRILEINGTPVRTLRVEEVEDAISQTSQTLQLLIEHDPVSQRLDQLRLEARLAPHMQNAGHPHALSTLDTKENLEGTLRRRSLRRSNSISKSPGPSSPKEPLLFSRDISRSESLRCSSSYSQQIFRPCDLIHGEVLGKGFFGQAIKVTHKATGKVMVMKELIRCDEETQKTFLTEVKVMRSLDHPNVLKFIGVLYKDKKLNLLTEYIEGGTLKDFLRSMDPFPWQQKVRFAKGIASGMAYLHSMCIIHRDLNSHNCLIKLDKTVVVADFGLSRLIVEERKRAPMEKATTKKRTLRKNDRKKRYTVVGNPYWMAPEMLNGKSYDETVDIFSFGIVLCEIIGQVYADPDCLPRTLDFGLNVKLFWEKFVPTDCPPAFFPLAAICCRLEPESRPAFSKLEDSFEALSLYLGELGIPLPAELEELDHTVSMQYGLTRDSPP

[4] = Metabolic stability in mouse liver microsome assessed per gram of tissue; assay type: ADME; conditions: microsomes
Liver microsome = assay: Metabolic stability in human liver microsome assessed per gram of tissue; assay type: ADME; conditions: microsomes
[5] = Cytotoxicity against human MDA-MB-231 cells assessed as viable cells at 10 uM; assay type: cell-based; conditions: read-out: Activity
In short: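 MTT viability assay; cells exposed to 10 µM inhibitor, read-out as % viable cells.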

MDA-MB-231 = assay: Antiinvasion activity in human MDA-MB-231-luc cells at 3 uM by matrigel inverse invasion assay; assay type: functional
In short: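 MDA MB-231-luc cells plated on underside of transwell filter; invasion into matrigel plug (inverse format) scored by confocal microscopy of plug sections. Inhibition = proportion of cells invading beyond 60 µm versus under 60 µm, relative to control; compound at 3 µM.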

[6] = biological target: 5'-AMP-activated protein kinase catalytic subunit alpha-1 (Homo sapiens) (UniProt Q13131); conditions: 10 uM
[7] = biological target: 5'-AMP-activated protein kinase catalytic subunit alpha-2 (Homo sapiens) (UniProt P54646); conditions: 10 uM
[8] = biological target: Cyclin-dependent kinase 2 (Homo sapiens) (UniProt P24941); conditions: 10 uM
[9] = biological target: Cyclin-dependent kinase 7 (Homo sapiens) (UniProt P50613); conditions: 10 uM
[10] = biological target: T3, Cyclin-dependent kinase-like 2 (Homo sapiens) (UniProt Q92772); conditions: 10 uM
T3 sequence (whole entry): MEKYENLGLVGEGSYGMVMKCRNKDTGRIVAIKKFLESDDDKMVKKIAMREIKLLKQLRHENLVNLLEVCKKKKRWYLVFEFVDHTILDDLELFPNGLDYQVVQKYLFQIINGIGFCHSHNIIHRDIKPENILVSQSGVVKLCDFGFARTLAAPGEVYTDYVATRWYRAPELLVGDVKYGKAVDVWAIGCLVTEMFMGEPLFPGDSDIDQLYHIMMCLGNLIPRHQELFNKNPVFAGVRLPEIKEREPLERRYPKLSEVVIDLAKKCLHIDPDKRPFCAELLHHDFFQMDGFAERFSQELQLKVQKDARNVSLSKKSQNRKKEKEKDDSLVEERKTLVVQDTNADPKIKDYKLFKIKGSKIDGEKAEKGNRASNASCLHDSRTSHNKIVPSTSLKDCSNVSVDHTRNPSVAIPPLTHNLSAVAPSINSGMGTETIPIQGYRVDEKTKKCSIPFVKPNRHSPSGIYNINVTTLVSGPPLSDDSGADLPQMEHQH

[11] = biological target: T4, Discoidin domain-containing receptor 2 (Homo sapiens) (UniProt Q16832); conditions: 10 uM
T4 sequence (whole entry): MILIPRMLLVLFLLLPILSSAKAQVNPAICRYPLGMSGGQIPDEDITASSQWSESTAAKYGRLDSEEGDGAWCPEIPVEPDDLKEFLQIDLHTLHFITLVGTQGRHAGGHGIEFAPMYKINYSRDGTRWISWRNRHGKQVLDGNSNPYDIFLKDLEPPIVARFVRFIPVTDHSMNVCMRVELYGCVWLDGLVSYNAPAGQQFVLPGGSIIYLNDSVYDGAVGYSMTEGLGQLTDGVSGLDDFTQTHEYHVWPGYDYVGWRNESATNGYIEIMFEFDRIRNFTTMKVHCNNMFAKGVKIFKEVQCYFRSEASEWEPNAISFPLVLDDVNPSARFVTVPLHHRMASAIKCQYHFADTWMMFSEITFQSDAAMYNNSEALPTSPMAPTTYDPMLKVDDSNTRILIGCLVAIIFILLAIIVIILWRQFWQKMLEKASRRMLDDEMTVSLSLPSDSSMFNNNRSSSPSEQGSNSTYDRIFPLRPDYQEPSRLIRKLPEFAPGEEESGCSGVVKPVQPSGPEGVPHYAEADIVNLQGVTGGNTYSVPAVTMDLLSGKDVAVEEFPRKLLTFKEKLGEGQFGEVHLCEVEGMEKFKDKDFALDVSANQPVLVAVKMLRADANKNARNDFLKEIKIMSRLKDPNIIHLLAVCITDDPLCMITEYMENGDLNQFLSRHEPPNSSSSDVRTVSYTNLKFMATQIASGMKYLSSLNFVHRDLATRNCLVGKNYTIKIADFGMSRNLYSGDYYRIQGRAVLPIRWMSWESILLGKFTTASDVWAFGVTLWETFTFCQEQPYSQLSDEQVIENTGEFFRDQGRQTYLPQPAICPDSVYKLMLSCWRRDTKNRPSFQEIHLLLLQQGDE

[12] = biological target: T5, Mitogen-activated protein kinase 15 (Homo sapiens) (UniProt Q8TD08); conditions: 10 uM
T5 sequence (whole entry): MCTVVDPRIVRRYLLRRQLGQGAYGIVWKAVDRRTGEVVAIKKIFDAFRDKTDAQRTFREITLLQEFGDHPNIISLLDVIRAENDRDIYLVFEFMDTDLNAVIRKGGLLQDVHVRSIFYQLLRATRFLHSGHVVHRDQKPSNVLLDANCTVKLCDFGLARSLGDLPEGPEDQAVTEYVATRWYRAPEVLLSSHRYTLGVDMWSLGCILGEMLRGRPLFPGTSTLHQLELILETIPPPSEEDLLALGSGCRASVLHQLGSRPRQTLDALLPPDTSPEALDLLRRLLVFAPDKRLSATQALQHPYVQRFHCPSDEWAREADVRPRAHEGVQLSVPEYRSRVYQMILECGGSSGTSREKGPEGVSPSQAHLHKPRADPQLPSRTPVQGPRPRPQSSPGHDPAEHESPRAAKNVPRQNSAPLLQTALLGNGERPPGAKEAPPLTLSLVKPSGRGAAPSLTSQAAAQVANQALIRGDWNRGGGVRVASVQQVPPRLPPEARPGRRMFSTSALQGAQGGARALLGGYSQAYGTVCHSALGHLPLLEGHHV

[13] = biological target: T6, Serine/threonine-protein kinase MAK (Homo sapiens) (UniProt P20794); conditions: 10 uM
T6 sequence (whole entry): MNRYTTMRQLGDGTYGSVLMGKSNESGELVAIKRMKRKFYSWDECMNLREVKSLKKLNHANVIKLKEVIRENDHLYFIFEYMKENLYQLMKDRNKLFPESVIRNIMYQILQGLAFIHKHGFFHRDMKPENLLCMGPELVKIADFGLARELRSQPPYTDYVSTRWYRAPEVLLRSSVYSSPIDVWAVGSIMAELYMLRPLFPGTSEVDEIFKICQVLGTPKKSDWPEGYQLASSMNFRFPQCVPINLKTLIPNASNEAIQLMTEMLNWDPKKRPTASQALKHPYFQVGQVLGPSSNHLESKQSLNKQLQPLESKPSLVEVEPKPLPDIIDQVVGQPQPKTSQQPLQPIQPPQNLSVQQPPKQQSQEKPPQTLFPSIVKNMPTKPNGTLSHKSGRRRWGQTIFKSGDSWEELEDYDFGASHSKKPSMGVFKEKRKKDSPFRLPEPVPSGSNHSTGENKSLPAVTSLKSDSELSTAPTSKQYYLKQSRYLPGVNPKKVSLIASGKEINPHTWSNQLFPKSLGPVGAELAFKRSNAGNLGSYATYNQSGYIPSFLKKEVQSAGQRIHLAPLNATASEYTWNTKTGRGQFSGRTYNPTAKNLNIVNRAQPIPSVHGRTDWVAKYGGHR

[14] = biological target: Serine/threonine-protein kinase PAK 3 (Homo sapiens) (UniProt O75914); conditions: 10 uM
[15] = biological target: Cyclin-dependent kinase 18 (Homo sapiens) (UniProt Q07002); conditions: 10 uM
[16] = biological target: T7, Phosphatidylinositol 5-phosphate 4-kinase type-2 gamma (Homo sapiens) (UniProt Q8TBX8); conditions: 10 uM
T7 sequence (whole entry): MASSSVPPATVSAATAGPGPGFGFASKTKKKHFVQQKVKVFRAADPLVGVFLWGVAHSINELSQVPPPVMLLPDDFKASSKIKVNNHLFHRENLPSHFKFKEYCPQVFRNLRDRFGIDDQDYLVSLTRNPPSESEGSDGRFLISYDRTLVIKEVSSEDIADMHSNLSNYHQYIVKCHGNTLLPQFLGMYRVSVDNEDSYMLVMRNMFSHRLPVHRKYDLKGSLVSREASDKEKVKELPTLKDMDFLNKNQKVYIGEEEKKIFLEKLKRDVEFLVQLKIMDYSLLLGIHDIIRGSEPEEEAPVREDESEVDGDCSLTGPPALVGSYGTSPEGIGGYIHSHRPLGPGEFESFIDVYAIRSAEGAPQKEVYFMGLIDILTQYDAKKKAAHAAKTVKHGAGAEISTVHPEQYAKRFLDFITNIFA

[17] = biological target: Serine/threonine-protein kinase 16 (Homo sapiens) (UniProt O75716); conditions: 10 uM
LIM domain kinase 1 [18] = biological target: T1, LIM domain kinase 1; conditions: 10 uM
Target sequence in this assay (P53667 whole entry, looked up, the tested form may be a part): as the sequence (P53667 whole entry, the tested form may be a part) above

LIM domain kinase 2 [19] = biological target: T2, LIM domain kinase 2; conditions: 10 uM
Target sequence in this assay (P53671 whole entry, looked up, the tested form may be a part): as the sequence (P53671 whole entry, the tested form may be a part) above

Cyclin-dependent kinase 7 (Homo sapiens), sequence (P50613 whole entry): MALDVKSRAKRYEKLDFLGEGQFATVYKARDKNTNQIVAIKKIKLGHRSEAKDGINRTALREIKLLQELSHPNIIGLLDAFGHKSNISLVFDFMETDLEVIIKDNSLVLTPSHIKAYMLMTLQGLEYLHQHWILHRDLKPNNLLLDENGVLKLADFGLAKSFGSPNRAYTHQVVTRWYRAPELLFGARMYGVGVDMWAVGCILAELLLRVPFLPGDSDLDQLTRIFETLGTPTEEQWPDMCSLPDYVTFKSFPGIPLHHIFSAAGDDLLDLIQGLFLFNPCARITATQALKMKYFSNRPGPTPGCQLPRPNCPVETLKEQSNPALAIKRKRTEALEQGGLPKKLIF
5'-AMP-activated protein kinase catalytic subunit alpha-1 (Homo sapiens), sequence (Q13131 whole entry, looked up): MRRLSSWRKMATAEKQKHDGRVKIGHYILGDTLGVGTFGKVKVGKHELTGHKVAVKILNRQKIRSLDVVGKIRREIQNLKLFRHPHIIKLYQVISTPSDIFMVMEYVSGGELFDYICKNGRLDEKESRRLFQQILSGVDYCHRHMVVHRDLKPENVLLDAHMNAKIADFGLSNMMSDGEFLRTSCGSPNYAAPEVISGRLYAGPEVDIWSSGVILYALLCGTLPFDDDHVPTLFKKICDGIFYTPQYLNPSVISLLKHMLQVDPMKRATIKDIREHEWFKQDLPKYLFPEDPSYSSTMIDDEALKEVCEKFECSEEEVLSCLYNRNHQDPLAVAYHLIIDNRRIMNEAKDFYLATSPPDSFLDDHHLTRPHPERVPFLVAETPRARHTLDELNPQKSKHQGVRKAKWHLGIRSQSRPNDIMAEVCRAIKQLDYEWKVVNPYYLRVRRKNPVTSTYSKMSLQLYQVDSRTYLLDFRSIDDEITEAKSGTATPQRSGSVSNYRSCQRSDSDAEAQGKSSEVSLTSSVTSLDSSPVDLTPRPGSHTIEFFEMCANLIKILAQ
Cyclin-dependent kinase 18 (Homo sapiens), sequence (Q07002 whole entry): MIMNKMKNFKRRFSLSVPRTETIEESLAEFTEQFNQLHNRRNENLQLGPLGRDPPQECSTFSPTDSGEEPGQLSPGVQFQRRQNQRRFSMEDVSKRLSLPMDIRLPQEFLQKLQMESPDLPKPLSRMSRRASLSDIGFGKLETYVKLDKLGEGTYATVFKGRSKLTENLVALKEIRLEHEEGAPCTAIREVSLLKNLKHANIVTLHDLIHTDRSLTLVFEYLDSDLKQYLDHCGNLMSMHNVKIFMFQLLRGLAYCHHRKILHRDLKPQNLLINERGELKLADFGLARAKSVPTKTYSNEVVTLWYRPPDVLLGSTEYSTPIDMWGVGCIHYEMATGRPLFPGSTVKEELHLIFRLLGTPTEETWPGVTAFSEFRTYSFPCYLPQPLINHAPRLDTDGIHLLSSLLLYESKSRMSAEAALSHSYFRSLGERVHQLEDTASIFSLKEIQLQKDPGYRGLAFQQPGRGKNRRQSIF
5'-AMP-activated protein kinase catalytic subunit alpha-2 (Homo sapiens), sequence (P54646 whole entry, looked up): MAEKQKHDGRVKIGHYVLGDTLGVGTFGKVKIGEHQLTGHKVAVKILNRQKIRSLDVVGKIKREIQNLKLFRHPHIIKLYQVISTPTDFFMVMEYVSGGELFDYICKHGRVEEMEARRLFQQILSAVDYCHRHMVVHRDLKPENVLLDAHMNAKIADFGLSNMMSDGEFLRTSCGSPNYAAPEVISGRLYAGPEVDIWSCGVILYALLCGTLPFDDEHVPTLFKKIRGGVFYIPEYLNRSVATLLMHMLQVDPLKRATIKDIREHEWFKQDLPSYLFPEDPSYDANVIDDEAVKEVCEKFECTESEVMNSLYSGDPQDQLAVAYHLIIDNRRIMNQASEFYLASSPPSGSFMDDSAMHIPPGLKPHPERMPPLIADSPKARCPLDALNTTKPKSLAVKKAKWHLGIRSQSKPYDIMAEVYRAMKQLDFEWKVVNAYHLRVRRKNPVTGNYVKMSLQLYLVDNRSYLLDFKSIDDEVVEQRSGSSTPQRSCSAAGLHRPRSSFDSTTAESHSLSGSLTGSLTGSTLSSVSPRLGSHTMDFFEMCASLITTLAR
Serine/threonine-protein kinase PAK 3 (Homo sapiens), sequence (O75914 whole entry, looked up): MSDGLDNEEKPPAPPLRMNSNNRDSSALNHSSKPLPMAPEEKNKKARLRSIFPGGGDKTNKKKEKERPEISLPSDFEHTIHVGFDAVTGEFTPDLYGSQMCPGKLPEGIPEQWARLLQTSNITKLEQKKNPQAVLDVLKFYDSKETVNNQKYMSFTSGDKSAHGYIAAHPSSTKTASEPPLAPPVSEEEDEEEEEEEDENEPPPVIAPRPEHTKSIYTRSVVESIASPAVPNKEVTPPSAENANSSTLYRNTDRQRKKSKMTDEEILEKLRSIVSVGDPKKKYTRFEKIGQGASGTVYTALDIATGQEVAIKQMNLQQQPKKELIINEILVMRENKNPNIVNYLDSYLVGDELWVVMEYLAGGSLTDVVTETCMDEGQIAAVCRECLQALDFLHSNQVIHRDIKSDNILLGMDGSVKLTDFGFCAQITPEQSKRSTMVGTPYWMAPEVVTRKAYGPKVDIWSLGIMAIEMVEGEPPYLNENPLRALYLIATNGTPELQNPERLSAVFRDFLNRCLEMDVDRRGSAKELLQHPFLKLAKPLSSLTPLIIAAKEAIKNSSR
Serine/threonine-protein kinase 16 (Homo sapiens), sequence (O75716 whole entry, the tested form may be a part): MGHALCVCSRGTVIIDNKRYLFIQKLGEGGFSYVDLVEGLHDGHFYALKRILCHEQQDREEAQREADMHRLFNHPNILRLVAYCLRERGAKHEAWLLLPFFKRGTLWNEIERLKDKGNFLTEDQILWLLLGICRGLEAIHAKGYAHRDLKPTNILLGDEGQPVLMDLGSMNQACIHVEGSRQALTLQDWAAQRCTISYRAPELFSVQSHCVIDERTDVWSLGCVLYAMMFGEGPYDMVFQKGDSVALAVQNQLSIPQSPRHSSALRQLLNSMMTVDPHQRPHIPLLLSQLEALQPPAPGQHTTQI

SMILES | IC50 (LIM domain kinase 1 [1]) [nM] | IC50 (LIM domain kinase 1 [2]) [nM] | also measured
Nc1ncc(-c2ccncc2-c2ccccc2Cl)s1 | 270 | > 30000 | 
CCCNc1ncc(-c2ccncc2-c2ccc(Cl)cc2)s1 | 620 |  | 
Cc1ccc(-c2cnccc2-c2cnc(NC(=O)C(C)C)s2)c(Cl)c1 | 1 |  | IC50 (LIM domain kinase 2 [3]): 3 nM; Stability [4]: 19.4 mL/min; Stability (Liver microsome): 8.3 mL/min; viability at 10 µM [5]: 131%; inhibition at 3 µM (MDA-MB-231): 48%
Clc1ccccc1-c1cnccc1-c1cnc(Nc2ccccc2)s1 | 3 | 600 | 
CCCNc1ncc(-c2ccncc2-c2ccc(OC)cc2C(F)(F)F)s1 | 13 | 2500 | 
C=CCNc1nc(N)c(C(=O)c2ccc3c(c2)OCO3)s1 | 4000 |  | 
C[C@@H](Nc1ncc(-c2ccncc2-c2ccccc2Cl)s1)c1ccccc1 | 4 | 2100 | 
C[C@H](Nc1ncc(-c2ccncc2-c2ccccc2Cl)s1)c1ccccc1 | 40 | 9200 | 
COc1ccc(-c2cnccc2-c2cnc(NC(=O)C(C)C)s2)c(C(F)(F)F)c1 |  | 2000 | IC50 (LIM domain kinase 2 [3]): 48 nM; Stability [4]: 5.2 mL/min; Stability (Liver microsome): 3.7 mL/min; viability at 10 µM [5]: 106%; inhibition at 3 µM (MDA-MB-231): 52%; inhibition [6]: > 90%; inhibition [7]: > 90%; inhibition [8]: > 90%; inhibition [9]: > 90%; inhibition [10]: > 90%; inhibition [11]: > 90%; inhibition [12]: > 90%; inhibition [13]: > 90%; inhibition [14]: > 90%; inhibition [15]: > 90%; inhibition [16]: > 90%; inhibition [17]: > 90%; inhibition (LIM domain kinase 1 [18]): > 90%; inhibition (LIM domain kinase 2 [19]): > 90%
CC(C)C(=O)Nc1ncc(-c2ccncc2-c2ccccc2Cl)s1 | 3 | 800 | 
CCCNc1ncc(-c2ccncc2)s1 | 19000 |  | 

Second part, led by results:

IC50 (LIM domain kinase 1 [1]) [nM] | IC50 (LIM domain kinase 1 [2]) [nM] | SMILES | also measured
≥ 30000 |  | CCCNc1ncc(-c2ncccc2-c2ccccc2Cl)s1 | 
15 | 3800 | CCCNc1ncc(-c2ccncc2-c2ccccc2Cl)s1 | 
3300 |  | CCCNc1ncc(-c2ccncc2-c2ccccc2C(C)C)s1 | 
850 |  | CCCNc1ncc(-c2ccncc2-c2ccccc2)s1 | 
37 | 2200 | CCCNc1ncc(-c2ccncc2-c2ccccc2C(F)(F)F)s1 | 
120 | 14000 | CCNc1ncc(-c2ccncc2-c2ccccc2Cl)s1 | 
82 | 11500 | CCCNc1ncc(-c2ccncc2-c2ccccc2C)s1 | 
327 |  | CCCNc1ncc(-c2cccnc2-c2ccccc2Cl)s1 | 
3100 |  | CCCN(C)c1ncc(-c2ccncc2-c2ccccc2Cl)s1 | 
5 | 1500 | CC(C)CNc1ncc(-c2ccncc2-c2ccccc2Cl)s1 | viability at 10 µM [5]: 88%; inhibition at 3 µM (MDA-MB-231): 34%
574 |  | CCCNc1ncc(-c2cnccc2-c2ccccc2Cl)s1 | 
20 | 1400 | CC(=O)Nc1ncc(-c2ccncc2-c2ccccc2Cl)s1 | 
500 |  | CCCNc1ncc(-c2ccncc2-c2cccc(Cl)c2)s1 | 
